These results are taken from PMC11164094 (International Journal of Nanomedicine, 2024).

Usually bioavailability stands for dose-corrected exposure relative to a reference, in per cent. A higher bioavailability goes with much systemic uptake. By solubility is commonly meant the concentration that dissolves in the medium under given conditions.

For one data set, the system named is HUA mice. Put plainly: In vivo anti-hyperuricemia study. Set-up: species or system KM mice. Particulars: for serum UA level vs HUA group: gavage once daily, 5 mg/kg FEB, 10 mg/kg OBB, 1, 2, 4 mg/kg OBB-HP-β-CD SDDS. In short, it runs like this:
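KM mice (male, 20 ± 2 g, 4 weeks, SPF) were acclimatised ≥7 days at 24 ± 1°C, n = 10/group. Hyperuricemia was induced daily for 10 days with PO 300 mg/kg i.p. plus HX 300 mg/kg oral. Test compound was gavaged 1 h post-challenge, once daily for 7 days. Kidneys were taken 1 h after the last dose, fixed 24 h in 4% PFA, paraffin-embedded, sectioned at 4 μm, H&E-stained and blind-scored at 200× (n = 3).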

For data set [1] the following is noted: previous study; cited from earlier work.
The conditions of data set [2]: previous study; cited from earlier work. The source holds these as a separate data set.
Data set [3] can be described thus: Pharmacokinetic study in rats. Particulars: male, Sprague Dawley, rat, blood, oral, 50 mg/kg. It is filed as in vivo. The method in brief:
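Male Sprague Dawley rats (200–240 g) were fasted overnight with free water and dosed in groups of 6. Dose was 50 mg/kg test compound, given p.o. as raw material or as HP-β-CD supersaturated formulation, or i.v. as formulation. Heparinized orbital blood was drawn at 0.083–24 h. Acetonitrile protein precipitation with piperine internal standard; centrifuged 2000 ×g, 10 min; residue redissolved in methanol, filtered; HPLC.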

Data set [4] in a line: Appearance and solubility of prepared samples in water. It is filed as physicochemical.
Data set [5] can be described thus: Solubility test of OBB in different dissolution media and excipient solutions. It is filed as physicochemical. Particulars: for Solubility: 25°C, shaken 24 h. The method in brief:
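Excess test compound was added to each medium, with solid excipients made up as 25 mg/mL aqueous solutions. Samples were shaken at 90 rpm and 25°C for 24 h to reach equilibrium. They were then centrifuged (9000 ×g, 20 min), and the supernatant was filtered (0.22 µm), diluted and quantified by HPLC. HPLC used a C18 column with methanol-water 70:30 and 0.1% formic acid, isocratic at 1.0 mL/min, 30°C.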

Converted amounts (≈) assume the structure as drawn.

For the compound `COc1ccc2cc3n(c(=O)c2c1OC)CCc1cc2c(cc1-3)OCO2` [OBB, Oxyberberine], in the data set on HUA mice, the “renal histopathological damage (H&E) vs HUA group” value is recorded as “effectively ameliorated” and the “serum UA level vs HUA group” value is reported as “significantly decreased”. In data set [1], the safety profile entry was “favorable safety profile”. The anti-hyperuricemic activity result in data set [2] is reported as “comparable to the first-line agent febuxostat”. The compound further returned a bioavailability in data set [3] of 1.55%. Moreover, the “appearance after addition of water and sufficient stirring” value in data set [4] is on record as “remained cloudy”. The solubility at 24 h in data set [5] (artificial gastric fluid) was around 0.32 µg/mL (≈ 0.911 µM). The Solubility result in data set [5] (artificial intestinal fluid) is reported as “completely insoluble”. The Solubility entry in data set [5] (water) is recorded as “completely insoluble”.

On to `Cc1nc(-c2ccc(OCC(C)C)c(C#N)c2)sc1C(=O)O` [FEB, febuxostat, reference compound], for which, in the data set on HUA mice, the “renal histopathological damage (H&E) vs HUA group” value is listed as “effectively ameliorated” and the “serum UA level vs HUA group” value was “significantly decreased”.
